Test results as given in paper PMC4475445 (Journal of immunology (Baltimore, Md. : 1950), 2015).

Columns and labels:
BMMΦ [1] = test: TLR-dependent cytokine secretion; format: cell-based, mouse; conditions: 30 min pretreatment, then LPS or CpG 16 h; wild-type and Btk-/-Tec-/- BMMΦ
BMMΦ [2] = test: Apoptosis assay; format: cell-based; conditions: wild-type and Btk-/-Tec-/- BMMΦ, several doses, Figure S2D
Procedure, shortened: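 Bone marrow was flushed from femurs and tibias of 6–15-week-old mice, red cells were lysed, and the cells were filtered and plated at 7.5 × 10^5 cells/ml. Cells were grown in DMEM with 10% heat-inactivated FBS, 10 mM Hepes and 10% CMG 12-14 conditioned medium as the M-CSF source, and re-plated on day 5. Apoptosis was scored by annexin V/7-AAD staining and flow cytometry.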

ITK = biological target: T1, ITK (Homo sapiens, UniProt Q08881); test: HotSpot radioisotope kinase assay; format: biochemical
T1 sequence (Q08881 1-620): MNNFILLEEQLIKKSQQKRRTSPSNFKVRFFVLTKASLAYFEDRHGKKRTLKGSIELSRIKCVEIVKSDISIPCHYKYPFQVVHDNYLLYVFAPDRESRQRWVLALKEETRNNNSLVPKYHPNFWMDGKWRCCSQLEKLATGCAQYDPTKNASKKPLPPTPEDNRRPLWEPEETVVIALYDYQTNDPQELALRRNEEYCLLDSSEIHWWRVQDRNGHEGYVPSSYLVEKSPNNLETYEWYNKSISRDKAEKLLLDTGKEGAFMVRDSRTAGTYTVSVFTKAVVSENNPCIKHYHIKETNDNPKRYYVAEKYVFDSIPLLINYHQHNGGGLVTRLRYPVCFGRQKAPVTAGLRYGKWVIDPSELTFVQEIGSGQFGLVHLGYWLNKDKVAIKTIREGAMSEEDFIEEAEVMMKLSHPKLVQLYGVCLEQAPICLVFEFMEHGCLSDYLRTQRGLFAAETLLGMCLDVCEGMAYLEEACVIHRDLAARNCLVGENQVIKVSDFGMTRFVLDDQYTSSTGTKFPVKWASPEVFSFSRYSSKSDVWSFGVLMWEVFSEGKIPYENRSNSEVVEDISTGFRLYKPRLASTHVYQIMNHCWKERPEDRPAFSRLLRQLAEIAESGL
Procedure, shortened: (§1)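 Radiometric HotSpot assay with P81 filter capture. Kinase was added to freshly prepared substrate with cofactors and preincubated 30 min at room temperature, then started with 33P-ATP, with ATP at Km or 10× Km. Reactions ran 2 hr at room temperature; unreacted phosphate was washed off with 0.1% phosphoric acid. Test compound: 10 doses, […] serial dilution from 10 μM. Duplicates; staurosporine positive control.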

Bmx = biological target: T2, Bmx (Homo sapiens, UniProt P51813); test: HotSpot radioisotope kinase assay; format: biochemical
T2 sequence (P51813 1-675): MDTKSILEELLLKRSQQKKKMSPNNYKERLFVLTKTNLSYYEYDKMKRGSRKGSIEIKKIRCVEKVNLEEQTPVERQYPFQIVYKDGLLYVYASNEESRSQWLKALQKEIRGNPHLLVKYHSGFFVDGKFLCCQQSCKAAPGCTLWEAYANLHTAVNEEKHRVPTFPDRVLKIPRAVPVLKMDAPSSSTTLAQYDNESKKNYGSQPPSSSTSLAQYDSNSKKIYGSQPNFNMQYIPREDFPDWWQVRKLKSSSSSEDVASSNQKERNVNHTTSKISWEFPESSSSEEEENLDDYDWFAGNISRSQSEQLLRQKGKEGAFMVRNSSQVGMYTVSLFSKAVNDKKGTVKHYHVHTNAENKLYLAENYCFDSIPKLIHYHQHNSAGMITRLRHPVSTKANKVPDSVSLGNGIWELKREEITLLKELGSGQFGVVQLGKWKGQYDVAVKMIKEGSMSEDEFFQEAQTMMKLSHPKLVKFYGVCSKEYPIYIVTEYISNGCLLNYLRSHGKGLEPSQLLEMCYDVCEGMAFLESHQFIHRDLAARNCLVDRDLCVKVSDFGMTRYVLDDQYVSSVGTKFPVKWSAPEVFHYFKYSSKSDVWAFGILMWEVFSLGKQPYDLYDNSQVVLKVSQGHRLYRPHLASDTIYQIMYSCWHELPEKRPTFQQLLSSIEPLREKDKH
Procedure, shortened: as §1

Btk = Btk (Homo sapiens, UniProt Q06187); test: HotSpot radioisotope kinase assay; format: biochemical
Sequence of Btk (Q06187 whole entry): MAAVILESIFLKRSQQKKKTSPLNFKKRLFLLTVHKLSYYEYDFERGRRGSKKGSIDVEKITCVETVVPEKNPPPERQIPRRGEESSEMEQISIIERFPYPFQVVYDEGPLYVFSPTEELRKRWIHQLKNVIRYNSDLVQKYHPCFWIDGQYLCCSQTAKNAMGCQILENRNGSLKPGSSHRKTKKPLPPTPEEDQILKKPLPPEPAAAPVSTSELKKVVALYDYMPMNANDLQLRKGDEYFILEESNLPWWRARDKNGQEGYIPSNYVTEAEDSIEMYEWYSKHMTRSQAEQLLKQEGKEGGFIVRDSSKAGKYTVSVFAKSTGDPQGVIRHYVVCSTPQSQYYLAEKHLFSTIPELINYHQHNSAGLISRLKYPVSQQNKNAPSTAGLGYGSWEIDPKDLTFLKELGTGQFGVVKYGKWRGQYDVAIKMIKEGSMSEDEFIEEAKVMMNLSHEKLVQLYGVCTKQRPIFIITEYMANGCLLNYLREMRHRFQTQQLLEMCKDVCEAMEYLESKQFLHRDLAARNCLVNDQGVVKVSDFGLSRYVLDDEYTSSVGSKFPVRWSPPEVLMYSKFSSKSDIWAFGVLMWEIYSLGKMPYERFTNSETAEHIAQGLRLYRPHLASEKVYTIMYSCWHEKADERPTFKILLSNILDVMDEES
Procedure, shortened: as §1

Tec = biological target: T3, Tec (Homo sapiens, UniProt P42680); test: HotSpot radioisotope kinase assay; format: biochemical
T3 sequence (P42680 1-631): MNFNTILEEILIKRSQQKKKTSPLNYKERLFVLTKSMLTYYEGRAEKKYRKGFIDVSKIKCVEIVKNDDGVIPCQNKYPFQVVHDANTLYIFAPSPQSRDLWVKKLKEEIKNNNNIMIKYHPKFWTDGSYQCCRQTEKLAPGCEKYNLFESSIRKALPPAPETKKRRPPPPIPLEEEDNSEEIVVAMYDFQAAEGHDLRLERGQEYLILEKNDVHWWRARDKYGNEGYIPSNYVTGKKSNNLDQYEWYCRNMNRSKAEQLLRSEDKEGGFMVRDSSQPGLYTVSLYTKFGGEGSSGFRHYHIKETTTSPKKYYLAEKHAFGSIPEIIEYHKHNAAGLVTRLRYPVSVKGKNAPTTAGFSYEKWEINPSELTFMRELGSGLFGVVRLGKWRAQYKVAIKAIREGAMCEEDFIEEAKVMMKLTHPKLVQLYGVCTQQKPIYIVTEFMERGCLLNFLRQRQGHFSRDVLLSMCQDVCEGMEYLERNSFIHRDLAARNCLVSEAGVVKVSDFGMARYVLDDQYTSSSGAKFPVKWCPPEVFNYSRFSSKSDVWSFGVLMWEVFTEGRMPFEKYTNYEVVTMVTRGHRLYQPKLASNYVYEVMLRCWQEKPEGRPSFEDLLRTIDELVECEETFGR
Procedure, shortened: as §1

Tec kinases = test: Kinase selectivity panel; format: biochemical; conditions: 1μM test concentration, 10 μM 33P-ATP; Supplemental Table 2
Procedure, shortened: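 Test compound was dissolved in DMSO and tested at 1 μM final. Each kinase was added to fresh substrate with cofactors in reaction buffer and preincubated 30 min at room temperature. Reactions were started with 10 μM 33P-ATP and ran 2 hr at room temperature. After termination, unreacted phosphate was washed off with 0.1% phosphoric acid and bound label was read by P81 filtration. Run in duplicate; 10 μM staurosporine positive control.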

| IC50 (ITK) [µM] | IC50 (Bmx) [µM] | IC50 (Btk) [µM] | IC50 (Tec) [µM] | Kinase selectivity (Tec kinases) | Compound | TLR-dependent secretion of IL6 (BMMΦ [1]) | TLR-dependent secretion of TNF (BMMΦ [1]) | Percentage of dead (7-AAD positive) or apoptotic (Annexin V positive) cells (BMMΦ [2]) |
| --- | --- | --- | --- | --- | --- | --- | --- | --- |
| – | – | – | – | – | C=CC(=O)Nc1cccc(Nc2nc(Nc3ccc(OCCOC)cc3)ncc2F)c1 [CC-292] | decreased | decreased | did not alter |
| 0.172 | 0.0021 | 0.0125 | 0.022 | highly selective for Tec kinases | C=CC(=O)Nc1cccc(Nc2nc(Nc3ccc(OCCOC)c(F)c3)ncc2F)c1 [Compound1, N-(3-((5-fluoro-2-((3-fluoro-4-(2-methoxyethoxy)phenyl)amino)pyrimidin-4-yl)amino)phenyl)acrylamide] | – | – | – |
